A number with no mark means an inactive call. The source made the active and inactive calls.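 The calls were made as follows, unless noted: active = growth inhibition above 25% in both replicates, a cutoff set 3 SD above the mean; inconclusive = above 25% in only one replicate; inactive = the rest.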

The nature of one assay: growth suppression of yeast trafficking mutant, preliminary HTS, modulators of trafficking downstream of Golgi apparatus project, 1536-format plate, OD 615 nm (AID 637; in the data active = inhibition above about 30%). To be noted: yeast transport mutant growth, absorbance 615 nm, 18 h; stronger effect = higher value.
As usually defined, the inhibition is the relative decrease from the control value, in per cent. Turning to `COc1cc(NC(=O)C2C3C=CC(C3)C2C(=O)O)c(OC)cc1Cl` (stereo not drawn), the inhibition is -3.61%.

Regarding `COc1ccc(C2CC(c3ccc(C)cc3)Nc3ncnn32)cc1` (stereo not drawn), the inhibition is 3.28%.

Take `CCc1ccc(C2CC(c3cccc(OC)c3)n3nc(N)nc3N2)cc1` (stereo not drawn): the inhibition is 4.83%.

Take `COc1ccc(NS(=O)(=O)c2coc(C(N)=O)c2)cc1Cl`: the inhibition is 11%.

Take `O=C1c2ccccc2S(=O)(=O)N1CC(O)Cn1c2ccccc2c2ccccc21` (stereo not drawn): the inhibition was 94.7% (active).

Take `O=C(Nc1nnc(-c2ccc(Cl)cc2)o1)C1CCCCC1`: the inhibition was -2.33%.

As for `O=C1c2ccccc2C(Nc2ccc(F)cc2F)N1CCN1CCOCC1` (stereo not drawn), the inhibition was 3.17%.

As to `CCOc1ccc(N(CC(=O)NC2CCCCC2)S(=O)(=O)c2c(C)noc2C)cc1`, the inhibition is -12.8%.

Regarding `Cc1ccc2oc(=O)c3cnn(CC(=O)N4CCCc5ccccc54)c3c2c1`, the inhibition was -0.82%.

As to `O=C(Nn1cnnc1)C1Cc2ccccc2CN1S(=O)(=O)c1ccc(F)cc1` (stereo not drawn), the inhibition is 4.75%.

Consider `Cc1cc(C)cc(N(CC(=O)NC2CCC(C)CC2)S(=O)(=O)c2c(C)noc2C)c1` (stereo not drawn), for which the inhibition is -5.67%.

For the compound `Cc1nc2ccccn2c1/C(O)=C1\C(=O)C(=O)N(CCCN(C)C)C1c1ccc(F)cc1` (stereo not drawn), the inhibition was 3.11%.

With `CC(=O)N(C(C)=O)c1ncc2c([nH]c3ccccc32)c1C#N`, the inhibition was -7.26%.

Turning to `CC(C)c1ccc(C(O)c2cnc(C(C)C)n2C)cc1` (stereo not drawn), the inhibition is 2.5%.

Take `COCCn1cc(C(=O)c2ccccc2OCC(=O)Nc2cc(C)on2)cc(C#N)c1=O`: the inhibition is -1.17%.

`O=C(NC(=O)c1cccc(F)c1)OC[C@@H]1CCCN2CCCC[C@H]12`: the inhibition was 1.48%.

In the case of `CCN1CCN(C(=O)Cn2ncc3ccsc3c2=O)CC1`, the inhibition was 0.5%.

Take `CCCC(=O)Nc1cc(C)c2c(=O)oc3ccccc3c2n1`: the inhibition was 0.33%.

Take `Cc1cc(C)c(C#N)c(SCC(=O)Nc2ccc(S(=O)(=O)Nc3onc(C)c3C)cc2)n1`: the inhibition was 0.33%.

For `CC1=C(C(N)=O)C(c2ccncc2)n2nc(-c3ccccc3Cl)nc2N1` (stereo not drawn), the inhibition was -3.11%.

Take `O=C(C1CCCN1S(=O)(=O)c1cccc2cccnc12)N1CCn2c1nc1ccccc12` (stereo not drawn): the inhibition is 4.67%.

Regarding `Cc1ccc(C(=O)CC2(O)C(=O)N(C)c3ccc(Br)cc32)c(C)c1` (stereo not drawn), the inhibition is -0.83%.

For the compound `COc1ccc(OCCSc2nc3ccccc3n2CC(=O)O)cc1`, the inhibition is -2%.

A further assay can be described thus: OD615 S. cerevisiae growth inhibition, permissive medium, pilot counter-assay, permissive growth control for S. cerevisiae lifespan shortening project (AID 705). To be noted: OD615, 24 h, at 10 µM, stronger effect = higher value. The gist of the method:
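Test system: Saccharomyces cerevisiae strain carrying genetically modified DeaD replicative-lifespan system; buffer or medium: SC raffinose/galactose permissive medium; dosing: one dose 10 µM, DMSO 0.25% final; times: 24 h exposure, 30 °C; measured by: OD at 615 nm; read-out basis: growth inhibition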
With `O=C(Cn1cc2c(n1)CCCCC2)N1CCc2ccccc21`, the growth inhibition is -4.03%.

Take `CC(C)c1nccn1S(=O)(=O)c1cc(Cl)ccc1Cl`: the growth inhibition was -4.57%.

Take `CC(=O)Nc1cccc(NC(=O)CSc2nn3c(=O)c(C)nnc3s2)c1`: the growth inhibition was -3.39%.

Regarding `CCOc1ccc2nc(Nc3nc4c(c(=O)[nH]3)CCC4)nc(C)c2c1`, the growth inhibition is -9.17%.

Turning to `C(=N\c1c(-c2ccccc2)nc2n1CCS2)/c1ccccc1`, the growth inhibition is 1.59%.

With `CCN(CC)S(=O)(=O)c1ccc2oc(C(=O)N3CCOCC3)c(C)c2c1`, the growth inhibition was -6.28%.

Regarding `CCOC(=O)C1CCN(Cc2ccc(OC)c(C)c2OC)CC1`, the growth inhibition is -2.98%.

Take `Cc1cc(N)n2nc(-c3ccccc3)cc2n1`: the growth inhibition is -14.1%.

As to `Cc1nnc(SCC(=O)Nc2sc3c(c2C#N)CCCC3)[nH]c1=O`, the growth inhibition was 1.05%.

In the case of `Cc1cc(NC(=O)COc2cccc(C)c2C)no1`, the growth inhibition was -0.27%.

With `Cc1cc(C)c(NC(=O)CSc2nc3c(c(=O)n2C)SC(C)C3)c(C)c1` (stereo not drawn), the growth inhibition is -7.85%.

For the compound `CC(=O)c1ccc(OCC(O)CN2CCN(CCO)CC2)cc1` (stereo not drawn), the growth inhibition is -1.98%.

With `CCn1cc(C(=O)NCC2CCCO2)c(=O)c2cc(S(=O)(=O)N(C)C)ccc21` (stereo not drawn), the growth inhibition is -1.35%.

Regarding `C=CCSc1nc(N)c2c(C)c(C)sc2n1`, the growth inhibition was -10.6%.

With `CC1CCCN(C(=O)c2cc3c(-c4ccc(Cl)cc4)nn(C)c3s2)C1` (stereo not drawn), the growth inhibition is -9.3%.

On to `COc1cccc2cc(C(=O)OC3CCN(C)CC3)c(=O)oc12`, for which the growth inhibition is -7.33%.

In the case of `COC(=O)c1cn(C(=O)c2ccc(Br)o2)c2ccccc12`, the growth inhibition is 4.04%.

For `COc1cc(NC(=O)C2C3C=CC(C3)C2C(=O)O)c(OC)cc1Cl` (stereo not drawn), the growth inhibition was -4.4%.

For the compound `COc1ccc(C2CC(c3ccc(C)cc3)Nc3ncnn32)cc1` (stereo not drawn), the growth inhibition was 2%.

With `CCc1ccc(C2CC(c3cccc(OC)c3)n3nc(N)nc3N2)cc1` (stereo not drawn), the growth inhibition is -0.21%.

As to `COc1ccc(NS(=O)(=O)c2coc(C(N)=O)c2)cc1Cl`, the growth inhibition is -21.1%.

`O=C1c2ccccc2S(=O)(=O)N1CC(O)Cn1c2ccccc2c2ccccc21` (stereo not drawn): the growth inhibition is -2.73%.

Take `O=C(Nc1nnc(-c2ccc(Cl)cc2)o1)C1CCCCC1`: the growth inhibition was 4.85%.

Turning to `O=C1c2ccccc2C(Nc2ccc(F)cc2F)N1CCN1CCOCC1` (stereo not drawn), the growth inhibition is 0.235%.

Take `CCOc1ccc(N(CC(=O)NC2CCCCC2)S(=O)(=O)c2c(C)noc2C)cc1`: the growth inhibition is -6.46%.

As for `Cc1ccc2oc(=O)c3cnn(CC(=O)N4CCCc5ccccc54)c3c2c1`, the growth inhibition is -12.4%.

As to `O=C(Nn1cnnc1)C1Cc2ccccc2CN1S(=O)(=O)c1ccc(F)cc1` (stereo not drawn), the growth inhibition is -1.04%.

Take `Cc1cc(C)cc(N(CC(=O)NC2CCC(C)CC2)S(=O)(=O)c2c(C)noc2C)c1` (stereo not drawn): the growth inhibition was -23.2%.

Regarding `Cc1nc2ccccn2c1/C(O)=C1\C(=O)C(=O)N(CCCN(C)C)C1c1ccc(F)cc1` (stereo not drawn), the growth inhibition is -6.91%.

As for `CC(=O)N(C(C)=O)c1ncc2c([nH]c3ccccc32)c1C#N`, the growth inhibition was -10.9%.

As to `CC(C)c1ccc(C(O)c2cnc(C(C)C)n2C)cc1` (stereo not drawn), the growth inhibition was -6.82%.

For `COCCn1cc(C(=O)c2ccccc2OCC(=O)Nc2cc(C)on2)cc(C#N)c1=O`, the growth inhibition was -25.8%.

As for `O=C(NC(=O)c1cccc(F)c1)OC[C@@H]1CCCN2CCCC[C@H]12`, the growth inhibition is 1.28%.

As for `CCN1CCN(C(=O)Cn2ncc3ccsc3c2=O)CC1`, the growth inhibition is -0.535%.

In the case of `CCCC(=O)Nc1cc(C)c2c(=O)oc3ccccc3c2n1`, the growth inhibition was -11.5%.

In the case of `Cc1cc(C)c(C#N)c(SCC(=O)Nc2ccc(S(=O)(=O)Nc3onc(C)c3C)cc2)n1`, the growth inhibition is -1.4%.

For `CC1=C(C(N)=O)C(c2ccncc2)n2nc(-c3ccccc3Cl)nc2N1` (stereo not drawn), the growth inhibition is -8.2%.

Regarding `O=C(C1CCCN1S(=O)(=O)c1cccc2cccnc12)N1CCn2c1nc1ccccc12` (stereo not drawn), the growth inhibition is -4.09%.

Take `Cc1ccc(C(=O)CC2(O)C(=O)N(C)c3ccc(Br)cc32)c(C)c1` (stereo not drawn): the growth inhibition is 2.26%.

Turning to `COc1ccc(OCCSc2nc3ccccc3n2CC(=O)O)cc1`, the growth inhibition is -2.19%.

The values are drawn from PubChem BioAssay.
